Laboratory results: ChEMBL document CHEMBL4118190, “An SAR study of hydroxy-trifluoromethylpyrazolines as inhibitors of Orai1-mediated store operated Ca2+ entry in MDA-MB-231 breast cancer cells using a convenient Fluorescence Imaging Plate Reader assay” (Bioorg Med Chem, 2018)

Columns and labels:
Format in all cases: cell-based
MDA-MB-231 = assay: Inhibition of endoplasmic reticulum calcium channel in human MDA-MB-231 cells assessed as reduction in endoplasmic reticulum intracellular calcium release at 100 uM pretreated for 15 mins followed by SERCA inhibitor CPA addition measured after 700 secs by PBX dye based FLIPR assay relative to control
Outline: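 Same MDA-MB-231 PBX-dye FLIPR protocol: 15 min compound pretreatment at room temperature, then BAPTA (500 µM) and CPA (10 µM) to deplete ER stores. Peak 1 height after CPA addition (ER Ca2+ release) expressed as % inhibition relative to the DMSO control. Excitation 470–495 nm, emission 515–575 nm.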

[1] = target: T1, Calcium release-activated calcium channel protein 1 (Homo sapiens, UniProt Q96D31); assay: Inhibition of […] Orai1-medited store operated calcium entry in human MDA-MB-231 cells pretreated for 15 mins followed by BAPTA addition by PBX dye based FLIPR assay
Outline: (§1)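 MDA-MB-231 cells seeded 2×10^3/well and used 3 days later. Loaded 1 h at 37 °C with 2 µM PBX calcium dye, 5% signal enhancer and 500 µM probenecid in PSS, pH 7.3. Compound pretreated 15 min at room temperature. Then 500 µM BAPTA, 10 µM CPA, and 0.5 mM CaCl2 700 s after CPA. Read-out: peak 2 height as % inhibition vs DMSO. 95% CI, n = 4.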
Target sequence in this assay (Q96D31 whole entry): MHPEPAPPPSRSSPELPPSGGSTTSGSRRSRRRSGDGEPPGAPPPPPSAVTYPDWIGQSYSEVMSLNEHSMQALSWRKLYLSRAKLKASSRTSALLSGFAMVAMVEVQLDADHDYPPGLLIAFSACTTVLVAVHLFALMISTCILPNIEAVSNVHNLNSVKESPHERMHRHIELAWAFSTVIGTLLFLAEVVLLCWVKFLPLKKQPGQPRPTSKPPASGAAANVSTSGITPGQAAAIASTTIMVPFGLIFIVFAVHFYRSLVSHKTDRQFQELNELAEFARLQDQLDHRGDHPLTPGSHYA

[2] = target: T1, Calcium release-activated calcium channel protein 1; assay: Inhibition of […] Orai1-medited store operated calcium entry in human MDA-MB-231 cells at 100 uM pretreated for 15 mins followed by BAPTA addition by PBX dye based FLIPR assay relative to control; outline: as §1
Target sequence in this assay (Q96D31 whole entry, looked up): as the sequence (Q96D31 whole entry) above

[3] = target: T1, Calcium release-activated calcium channel protein 1; assay: Inhibition of […] Orai1-medited store operated calcium entry in human MDA-MB-231 cells at 30 uM pretreated for 15 mins followed by BAPTA addition by PBX dye based FLIPR assay relative to control; outline: as §1
Target sequence in this assay (Q96D31 whole entry, looked up): as the sequence (Q96D31 whole entry) above

[4] = target: T1, Calcium release-activated calcium channel protein 1; assay: Inhibition of […] Orai1-medited store operated calcium entry in human MDA-MB-231 cells at 300 uM pretreated for 15 mins followed by BAPTA addition by PBX dye based FLIPR assay relative to control; outline: as §1
Target sequence in this assay (Q96D31 whole entry, looked up): as the sequence (Q96D31 whole entry) above

[5] = target: T1, Calcium release-activated calcium channel protein 1; assay: Inhibition of […] Orai1-medited store operated calcium entry in human MDA-MB-231 cells at 10 uM pretreated for 15 mins followed by BAPTA addition by PBX dye based FLIPR assay relative to control; outline: as §1
Target sequence in this assay (Q96D31 whole entry, looked up): as the sequence (Q96D31 whole entry) above

| Compound | inhibition (MDA-MB-231) | IC50 [1] | inhibition [2] | inhibition [3] | inhibition [4] | inhibition [5] |
| --- | --- | --- | --- | --- | --- | --- |
| Cc1cccc(C2=NN(C(=O)Cc3ccccc3)C(O)(C(F)(F)F)C2)c1 (stereo unspecified) | < 10% | 36 µM |  |  |  |  |
| CC(=O)Nc1ccc(C2=NN(C(=O)Cc3ccccc3)C(O)(C(F)(F)F)C2)cc1 (stereo unspecified) | < 10% |  | < 10% |  |  |  |
| O=C(Cc1ccccc1)N1N=C(c2cccc(NC(=O)C(F)(F)F)c2)CC1(O)C(F)(F)F (stereo unspecified) | < 10% |  |  | 60% |  |  |
| Cc1cccc(C2=NN(C(=O)COc3ccccc3)C(O)(C(F)(F)F)C2)c1 (stereo unspecified) | < 10% |  | < 10% |  |  |  |
| N#Cc1cccc(C2=NN(C(=O)Cc3ccccc3)C(O)(C(F)(F)F)C2)c1 (stereo unspecified) | < 10% |  | < 10% |  |  |  |
| Cc1ccccc1C1=NN(C(=O)COc2ccccc2)C(O)(C(F)(F)F)C1 (stereo unspecified) | < 20% | 105 µM |  |  |  |  |
| Cc1ccccc1C1=NN(C(=O)CC2CCCCC2)C(O)(C(F)(F)F)C1 (stereo unspecified) | < 10% |  | < 10% |  |  |  |
| Cc1cccc(C2=NN(C(=O)Cc3cccc(Cl)c3)C(O)(C(F)(F)F)C2)c1 (stereo unspecified) | < 10% | 75 µM |  |  |  |  |
| Cc1cccc(C2(O)CC(C(F)(F)F)=NN2C(=O)c2ccccc2)c1 (stereo unspecified) | < 10% |  | < 10% |  |  |  |
| O=C(Cc1ccccc1)N1N=C(c2ccc(N3CCOCC3)cc2)CC1(O)C(F)(F)F (stereo unspecified) | < 10% |  | < 10% |  | 50% |  |
| O=C(Cc1ccccc1)N1N=C(c2cccc(F)c2F)CC1(O)C(F)(F)F (stereo unspecified) | < 10% | 55 µM | 80% |  |  |  |
| Cc1ccc(CC(=O)N2N=C(c3ccccc3C)CC2(O)C(F)(F)F)cc1 (stereo unspecified) | < 10% | 55 µM |  |  |  |  |
| O=C(Cc1ccccc1)N1N=C(c2cccc(Cl)c2)CC1(O)C(F)(F)F (stereo unspecified) | < 10% | 48 µM |  |  |  |  |
| O=C(Cc1ccccc1)N1N=C(c2ccccc2[N+](=O)[O-])CC1(O)C(F)(F)F (stereo unspecified) | < 10% |  | 40% |  |  |  |
| Cc1cccc(C2=NN(C(=O)Cc3ccccc3Cl)C(O)(C(F)(F)F)C2)c1 (stereo unspecified) | < 10% | 42 µM |  |  |  |  |
| COc1cccc(CC(=O)N2N=C(c3cccc(C)c3)CC2(O)C(F)(F)F)c1 (stereo unspecified) | < 10% | 32 µM |  |  |  |  |
| Cc1ccccc1CC(=O)N1N=C(c2ccccc2C)CC1(O)C(F)(F)F (stereo unspecified) | < 10% |  | 20% |  |  |  |
| O=C(Cc1ccccc1)N1N=C(c2ccc(Cl)cc2Cl)CC1(O)C(F)(F)F (stereo unspecified) | < 10% | 58 µM | 60% |  |  |  |
| N#Cc1ccc(C2=NN(C(=O)Cc3ccccc3)C(O)(C(F)(F)F)C2)cc1 (stereo unspecified) | < 10% |  | < 10% |  |  |  |
| O=C(Cc1ccccc1)N1N=C(c2ccccc2Cl)CC1(O)C(F)(F)F (stereo unspecified) | 50% | 33 µM |  |  |  |  |
| O=C(Cc1ccccc1)N1N=C(c2ccc(Cl)cc2)CC1(O)C(F)(F)F (stereo unspecified) | < 10% |  | < 10% |  |  |  |
| Cc1ccccc1C1=NN(C(=O)c2ccccc2)C(O)(C(F)(F)F)C1 (stereo unspecified) | < 10% |  | 20% |  |  |  |
| COc1cccc(CC(=O)N2N=C(c3ccccc3C)CC2(O)C(F)(F)F)c1 (stereo unspecified) | < 10% |  | 60% |  |  |  |

| Compound | inhibition (MDA-MB-231) | IC50 [1] | inhibition [2] | inhibition [3] | inhibition [4] | inhibition [5] |
| --- | --- | --- | --- | --- | --- | --- |
| Cc1cccc(C2=NN(C(=O)CC3CCCCC3)C(O)(C(F)(F)F)C2)c1 (stereo unspecified) | < 10% |  | < 10% |  |  |  |
| Cc1ccccc1C1=NN(C(=O)Cc2ccc(Cl)cc2)C(O)(C(F)(F)F)C1 (stereo unspecified) | < 10% | 47 µM |  |  |  |  |
| O=C(Cc1ccccc1)N1N=C(c2ccccc2)CC1(O)C(F)(F)F (stereo unspecified) | < 10% |  | < 10% |  |  |  |
| COc1ccc(CC(=O)N2N=C(c3ccccc3C)CC2(O)C(F)(F)F)cc1 (stereo unspecified) | < 10% |  | 30% |  |  |  |
| COc1ccc(CC(=O)N2N=C(c3cccc(C)c3)CC2(O)C(F)(F)F)cc1 (stereo unspecified) | < 10% | 33 µM |  |  |  |  |
| O=C(Cc1ccccc1)N1N=C(c2ccccn2)CC1(O)C(F)(F)F (stereo unspecified) | < 10% |  | 20% |  |  |  |
| O=C(Cc1ccccc1)N1N=C(c2ccc([N+](=O)[O-])cc2)CC1(O)C(F)(F)F (stereo unspecified) | < 10% |  | < 10% |  |  |  |
| Cc1cccc(CC(=O)N2N=C(c3cccc(C)c3)CC2(O)C(F)(F)F)c1 (stereo unspecified) | < 10% | 45 µM |  |  |  |  |
| Cc1cccc(C2=NN(C(=O)Cc3ccccc3C)C(O)(C(F)(F)F)C2)c1 (stereo unspecified) | < 10% |  | < 10% |  |  |  |
| O=C(Cc1ccccc1)N1N=C(c2cccc(F)c2)CC1(O)C(F)(F)F (stereo unspecified) | < 10% |  |  | 60% |  |  |
| Cc1ccc(CC(=O)N2N=C(c3cccc(C)c3)CC2(O)C(F)(F)F)cc1 (stereo unspecified) | < 10% | 42 µM |  |  |  |  |
| COc1ccccc1C1=NN(C(=O)Cc2ccccc2)C(O)(C(F)(F)F)C1 (stereo unspecified) | < 10% |  | 25% |  |  |  |
| O=C(Cc1ccccc1)N1N=C(C(F)(F)F)CC1(O)c1ccccc1[N+](=O)[O-] (stereo unspecified) | 20% |  | 30% |  |  |  |
| O=C(Cc1ccccc1)N1N=C(c2cccc(Br)c2)CC1(O)C(F)(F)F (stereo unspecified) | < 10% | 47 µM |  |  |  |  |
| O=C(Cc1ccccc1)N1N=C(c2ccc(Br)cc2)CC1(O)C(F)(F)F (stereo unspecified) | < 10% |  | < 10% |  |  |  |
| Cc1cccc(C2=NN(C(=O)Cc3ccc(Cl)cc3)C(O)(C(F)(F)F)C2)c1 (stereo unspecified) | < 10% | 60 µM |  |  |  |  |
| O=C(Cc1ccccc1)N1N=C(c2ccccc2F)CC1(O)C(F)(F)F (stereo unspecified) | < 10% |  | 30% |  |  |  |
| O=C(Cc1ccccc1)N1N=C(c2c(F)cccc2F)CC1(O)C(F)(F)F (stereo unspecified) | < 10% |  | < 10% |  |  |  |
| CS(=O)(=O)Nc1cccc(C2=NN(C(=O)Cc3ccccc3)C(O)(C(F)(F)F)C2)c1 (stereo unspecified) | < 10% |  |  | 20% |  |  |
| Cc1ccccc1C1=NN(C(=O)Cc2ccccc2Cl)C(O)(C(F)(F)F)C1 (stereo unspecified) | < 10% | 40 µM |  |  |  |  |
| COc1cccc(OC)c1C1=NN(C(=O)Cc2ccccc2)C(O)(C(F)(F)F)C1 (stereo unspecified) | < 10% |  | < 10% |  |  |  |
| COc1ccccc1CC(=O)N1N=C(c2ccccc2C)CC1(O)C(F)(F)F (stereo unspecified) | < 10% |  | 60% |  |  |  |
| COc1ccccc1CC(=O)N1N=C(c2cccc(C)c2)CC1(O)C(F)(F)F (stereo unspecified) | < 10% |  | 50% |  |  |  |

| Compound | inhibition (MDA-MB-231) | IC50 [1] | inhibition [2] | inhibition [3] | inhibition [4] | inhibition [5] |
| --- | --- | --- | --- | --- | --- | --- |
| O=C(Cc1ccccc1)N1N=C(c2ccc3c(c2)CCCC3)CC1(O)C(F)(F)F (stereo unspecified) | < 10% | 89 µM | 50% |  |  |  |
| O=C(Cc1ccccc1)N1N=C(c2ccc(F)cc2)CC1(O)C(F)(F)F (stereo unspecified) | < 10% |  | < 10% |  |  |  |
| Cc1ccc(C2=NN(C(=O)Cc3ccccc3)C(O)(C(F)(F)F)C2)cc1 (stereo unspecified) | < 10% |  | < 10% |  |  |  |
| O=C(Cc1ccccc1)N1N=C(c2cccc(C(F)(F)F)c2)CC1(O)C(F)(F)F (stereo unspecified) | < 10% | 29 µM |  |  |  |  |
| Cc1cccc(CC(=O)N2N=C(c3ccccc3C)CC2(O)C(F)(F)F)c1 (stereo unspecified) | < 10% | 42 µM |  |  |  |  |
| Cc1ccccc1C1(O)CC(C(F)(F)F)=NN1C(=O)c1ccccc1 (stereo unspecified) | < 10% |  |  |  |  | 20% |
| Cc1cccc(C2=NN(C(=O)c3ccccc3)C(O)(C(F)(F)F)C2)c1 (stereo unspecified) | < 10% |  | 30% |  |  |  |
| Cc1ccccc1C1=NN(C(=O)Cc2cccc(Cl)c2)C(O)(C(F)(F)F)C1 (stereo unspecified) | < 10% | 79 µM |  |  |  |  |
| Cc1ccccc1C1(O)CC(C(F)(F)F)=NN1C(=O)CC1CCCCC1 (stereo unspecified) | < 10% |  | 20% |  |  |  |
| COc1ccc(C2=NN(C(=O)Cc3ccccc3)C(O)(C(F)(F)F)C2)cc1 (stereo unspecified) | < 10% |  | < 10% |  |  |  |
| O=C(Cc1ccccc1)N1N=C(c2cc(Cl)ccc2Cl)CC1(O)C(F)(F)F (stereo unspecified) | < 10% | 54 µM | 60% |  |  |  |
| O=C(Cc1ccccc1)N1N=C(c2ccc(OC(F)(F)F)cc2)CC1(O)C(F)(F)F (stereo unspecified) | < 10% |  | < 10% |  |  |  |
| O=C(Cc1ccccc1)N1N=C(c2cccc(OC(F)(F)F)c2)CC1(O)C(F)(F)F (stereo unspecified) | < 10% |  | 50% |  |  |  |
| O=C(Cc1ccccc1)N1N=C(c2cccc(OCCN3CCOCC3)c2)CC1(O)C(F)(F)F (stereo unspecified) | 50% |  | 50% |  |  |  |
| O=C(Cc1ccccc1)N1N=C(c2ccncc2)CC1(O)C(F)(F)F (stereo unspecified) | < 10% |  | < 10% |  | 50% |  |
| COc1cccc(C2=NN(C(=O)Cc3ccccc3)C(O)(C(F)(F)F)C2)c1 (stereo unspecified) | < 10% |  | 36 to 37% |  |  | 14% |
| O=C(Cc1ccccc1)N1N=C(c2ccccc2Br)CC1(O)C(F)(F)F (stereo unspecified) | < 10% | 30 µM |  |  |  |  |
| O=C(Cc1ccccc1)N1N=C(c2ccccc2OC(F)(F)F)CC1(O)C(F)(F)F (stereo unspecified) | < 10% |  | < 10% |  |  |  |
| O=C(Cc1ccccc1)N1N=C(c2cccc([N+](=O)[O-])c2)CC1(O)C(F)(F)F (stereo unspecified) | < 10% | 89 µM |  |  |  |  |
| Cc1ccccc1C1=NN(C(=O)Cc2ccccc2)C(O)(C(F)(F)F)C1 (stereo unspecified) | < 10% |  |  | 50% |  |  |
| O=C(Cc1ccccc1)N1N=C(c2cccnc2)CC1(O)C(F)(F)F (stereo unspecified) | < 10% |  | < 10% |  |  |  |
